Source: PubChem
S100A4 inh HTS – inhibitors of human S100A4 binding to myosin IIA peptide | P26447 | S100A4/TAMRA-MyoIIA peptide fluorescence polarization | inhibition, % at 10.7 µM | actives 0.14% (n = 360,000) | AID 652163;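 active = mean inhibition of at least 70% across replicates, with every replicate also reaching that level; inconclusive = mean inhibition reaches 70% but some replicates fall short; inactive = mean inhibition below 70%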
Target sequence (P26447 whole entry, looked up): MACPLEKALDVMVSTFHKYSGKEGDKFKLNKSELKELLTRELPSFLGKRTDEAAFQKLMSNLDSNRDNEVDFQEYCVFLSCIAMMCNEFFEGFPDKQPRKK
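Compound dosing: one dose per compound; test system: human S100A4 monomer with TAMRA-labelled myosin IIA peptide; probe or stimulus: TAMRA-labelled myosin IIA heavy-chain peptide probe, 5 nM; medium: HEPES buffer with Ca2+, pH 7.2; schedule: 5 min incubation before reading; benchmarks: neutral control DMSO, positive control TFP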
MLL AF4-AF9 inh – inhibitors of human MLL-AF4/AF9 interaction | P42568 | AlphaScreen, biotin-AF4 peptide binding to FLAG-AF9 | inhibition, % at 10 µM | actives 0.47% (n = 350,000);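 active = every replicate reaching a set inhibition limit, whatever the replicate mean, cut at about 25% in these data; inconclusive = mean inhibition reaches that limit but some replicates miss it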;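 note: 0% = plate neutral control median and 100% = total signal loss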
Target sequence (P42568 whole entry, looked up): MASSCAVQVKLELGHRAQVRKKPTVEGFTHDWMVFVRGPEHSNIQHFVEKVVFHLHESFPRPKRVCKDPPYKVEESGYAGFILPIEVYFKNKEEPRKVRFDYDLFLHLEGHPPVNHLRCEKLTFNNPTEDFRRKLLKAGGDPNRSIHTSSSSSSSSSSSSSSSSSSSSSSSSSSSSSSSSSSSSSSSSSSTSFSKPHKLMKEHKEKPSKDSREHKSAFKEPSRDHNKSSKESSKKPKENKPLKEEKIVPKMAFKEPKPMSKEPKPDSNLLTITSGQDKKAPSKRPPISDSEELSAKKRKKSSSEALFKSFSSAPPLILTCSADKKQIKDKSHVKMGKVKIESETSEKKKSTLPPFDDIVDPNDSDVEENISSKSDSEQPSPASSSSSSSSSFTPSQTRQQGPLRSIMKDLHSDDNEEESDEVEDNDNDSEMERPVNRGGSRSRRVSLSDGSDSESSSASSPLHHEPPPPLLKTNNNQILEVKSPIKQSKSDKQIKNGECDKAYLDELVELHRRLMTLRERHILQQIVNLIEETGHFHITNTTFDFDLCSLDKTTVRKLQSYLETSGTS
miR122 inh – miR-122 inhibition in Huh7 cells; Huh7 miR-122 Renilla luciferase sensor, 48 h; neutral wells = 0, positive control = 100; activation (reporter increase), % at 12.5 µM; actives 0.3% (n = 340,000);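 active = mean replicate activation score at least 90 and every replicate individually at or above 90; inconclusive = only one of the two criteria met; inactive = neither criterion met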;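 note: higher luciferase means less miR-122 activity so hits act as miR-122 inhibitors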
Rtt109 Vps75 – inhibitors of Candida albicans Rtt109/Vps75 histone acetyltransferase; Q5AAJ8; purified Rtt109/Vps75, ThioGlo CoA-SH fluorescence, 4 h; inhibition, % at 34.9 µM; actives 0.16% (n = 330,000);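 active = inhibition of at least 50% in every replicate; inconclusive = best replicate reaches 50% inhibition but some replicates fall short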
ERAP1 HTS inh – ERAP1 (human) enzyme inhibition. Q9NZ08. recombinant ERAP1, Leu-AMC fluorescence, 60 min. inhibition, % at 10.7 µM. actives 0.15% (n = 340,000). AID 652197;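 active = mean replicate inhibition of at least 30%, or all replicates individually reaching that 30% level; inactive = mean below 30% and not every replicate reaching it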;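 note: 0% = neutral control wells and 100% = L-leucinethiol positive control wells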
AlphaScreen intf – counter-screen: AlphaScreen signal interference; shares compounds with MLL AF4-AF9 inh; signal luminescence; AID 720494; actives 45% (n = 530); AC50, µM (top dose mostly 12 µM), for the others: at the highest dose activity change, negative = inhibition; cut-off not given, nearly all actives have AC50 up to about 14 µM
Numbers without * were called inactive; [ ] = remark or other dose. Shown are actives, neighbours in structure and some others; about 0.86% of the full set was active somewhere.

COc1ccc(C[C@@H]2CCc3cnnn3COC[C@H](C(C)C)NC2=O)cc1 was read as MLL AF4-AF9 inh 17.
`CCOc1ccc(C2NC(=O)C(C#N)=C(S)N2c2cccc(C)c2)cc1OC` (stereo unspecified) gave S100A4 inh HTS 12, MLL AF4-AF9 inh -3, Rtt109 Vps75 inconclusive and ERAP1 HTS inh 1.
For COc1cc(CNc2ccc3[nH]c(=O)[nH]c3c2)cc(Br)c1OCc1ccc(F)cc1 the results were S100A4 inh HTS 1, MLL AF4-AF9 inh -4, Rtt109 Vps75 -4 and ERAP1 HTS inh -3.
CN(C)c1ccc(NC(=S)c2ccccn2)cc1 was read as S100A4 inh HTS 1, MLL AF4-AF9 inh 49*, miR122 inh -9, Rtt109 Vps75 4, ERAP1 HTS inh 2 and AlphaScreen intf -25%.
For Oc1cccc(C(Nc2nccs2)c2ccc3cccnc3c2O)c1 (stereo unspecified) the results were S100A4 inh HTS 0, MLL AF4-AF9 inh 49*, Rtt109 Vps75 11, ERAP1 HTS inh 0 and AlphaScreen intf 3.3µM*.
`CN1C(=O)c2cc(NC(=O)c3cccc(F)c3)ccc2OC[C@@H]2O[C@@H](CC(=O)NCc3ccccc3)CC[C@H]21` gave miR122 inh -29[16.7 µM].
`O=S(=O)(NN1CCOCC1)c1ccc(Br)s1` gave S100A4 inh HTS -3, MLL AF4-AF9 inh -9, Rtt109 Vps75 -10 and ERAP1 HTS inh 2.
`CN(C)c1ccc(N=C/C=C2/N(C)c3ccccc3C2(C)C)cc1` gave S100A4 inh HTS -44, MLL AF4-AF9 inh 48*, miR122 inh -7, Rtt109 Vps75 1, ERAP1 HTS inh -1 and AlphaScreen intf 11µM*.
O=C(NN1C(=O)/C(=C/c2ccc(O)c(O)c2)SC1=S)c1ccccc1 was read as S100A4 inh HTS 6, MLL AF4-AF9 inh inconclusive, Rtt109 Vps75 -2, ERAP1 HTS inh 6 and AlphaScreen intf -24%.
`CCCCC(=O)Nc1nc2c(OC)ccc(OC)c2s1` gave S100A4 inh HTS 2, MLL AF4-AF9 inh -1, miR122 inh -1, Rtt109 Vps75 -4 and ERAP1 HTS inh 8.
`COc1cc(O)c(C(CCN2CCCCC2)c2ccc(N(C)C)cc2)c(OC)c1` (stereo unspecified) gave S100A4 inh HTS 3, MLL AF4-AF9 inh 33*, miR122 inh 4, Rtt109 Vps75 -2 and AlphaScreen intf 12µM*.
COC(=O)C1=C[C@@H](C(=O)OC)[C@@H]2C3=C(C(=O)C2(C)C)[C@H](c2ccccc2)[C@@H]2C(=O)N(C)C(=O)[C@@H]2[C@@H]3C1 was read as S100A4 inh HTS 16, MLL AF4-AF9 inh inconclusive, Rtt109 Vps75 6, ERAP1 HTS inh -4 and AlphaScreen intf 16%.
For COc1ccccc1N1CCN(/N=C/C=C\c2ccccc2[N+](=O)[O-])CC1 the results were S100A4 inh HTS 0, MLL AF4-AF9 inh 51*, Rtt109 Vps75 7, ERAP1 HTS inh -2 and AlphaScreen intf -19%.
CCOC(=O)C1=C(C)NC(C)=C(C(=O)OCC)C1c1cccc([N+](=O)[O-])c1 was read as S100A4 inh HTS -6, MLL AF4-AF9 inh 0 and ERAP1 HTS inh -2.
`CCOC(=O)C1CCCN(C(=O)c2ccc3nc(-c4ccccc4)c(-c4ccccc4)nc3c2)C1` (stereo unspecified) gave S100A4 inh HTS -3, MLL AF4-AF9 inh 4, miR122 inh 1, Rtt109 Vps75 -3 and ERAP1 HTS inh -3.
`CCN(CC)c1ccc(CNc2nc3ccccc3n2CCN2CCCCC2)cc1` gave S100A4 inh HTS -8, MLL AF4-AF9 inh 44*, miR122 inh 0, Rtt109 Vps75 3, ERAP1 HTS inh -4 and AlphaScreen intf -28%.
Screening Cc1cc2c(OCC(O)CNC3CCCCC3)cccc2[nH]1 (stereo unspecified) returned S100A4 inh HTS -4, MLL AF4-AF9 inh 29*, miR122 inh -5, Rtt109 Vps75 0, ERAP1 HTS inh -5 and AlphaScreen intf -15%.
`CNC(=S)N1N=C(c2ccc(C)cc2)CC1c1ccc(N(C)C)cc1` (stereo unspecified) gave S100A4 inh HTS -4, MLL AF4-AF9 inh 31*, miR122 inh 1, Rtt109 Vps75 4, ERAP1 HTS inh 4 and AlphaScreen intf -27%.
`COc1ccc(/C=N/N2CCN(c3ccccc3OC)CC2)cc1Br` gave S100A4 inh HTS -1, MLL AF4-AF9 inh 27*, miR122 inh -1, Rtt109 Vps75 -2, ERAP1 HTS inh -1 and AlphaScreen intf -20%.
Screening CCOc1ccc(NCc2cccn2-c2nnc(N3CCC(C(=O)NCCCN4C(C)CCCC4C)CC3)s2)cc1 (stereo unspecified) returned S100A4 inh HTS 19, MLL AF4-AF9 inh 51*, miR122 inh 3, Rtt109 Vps75 12, ERAP1 HTS inh -12 and AlphaScreen intf 11µM*.
`CCCNC(=O)N1CC2(CCN(Cc3cccnc3)CC2)c2c(n(C)c3cc(OC)ccc23)[C@@H]1CO` gave S100A4 inh HTS -1, MLL AF4-AF9 inh 2 and ERAP1 HTS inh 7.
`CCN(CC)CCCNc1nc2cc(OC)c(OC)cc2c2nc(-c3ccccc3)nn12` gave miR122 inh 14 and Rtt109 Vps75 1.
`CCC(=O)Nc1ccc2c(c1)OC[C@H](C)N(C(=O)COC)C[C@H](C)[C@H](OC)CN(C)C2=O` gave S100A4 inh HTS 2, MLL AF4-AF9 inh 6 and ERAP1 HTS inh -1.
For Cc1ccc(S(=O)(=O)/N=C2\C=C(Nc3cccc(C(=O)O)c3)C(=O)c3ccccc32)cc1 the results were S100A4 inh HTS -3, MLL AF4-AF9 inh 8, miR122 inh -5, Rtt109 Vps75 11 and ERAP1 HTS inh -31.
O=[N+]([O-])c1ccc(N=Nc2c(Cl)cc(O)cc2Cl)cc1 was read as S100A4 inh HTS 2, MLL AF4-AF9 inh 52*, miR122 inh -25, Rtt109 Vps75 0, ERAP1 HTS inh 2 and AlphaScreen intf 14µM*.
COc1ccccc1-c1ccc2n(c1=O)C[C@H]1[C@H](CO)[C@@H](C(=O)NC3CCC3)N(C(=O)NC(C)C)[C@@H]21 was read as S100A4 inh HTS 3, MLL AF4-AF9 inh -3, miR122 inh -1[16.7 µM] and ERAP1 HTS inh 2.
N#C[C@@H]1[C@@H](c2ccccc2)[C@H](CO)N1C(=O)c1ccc2c(c1)OCO2 was read as S100A4 inh HTS -2, MLL AF4-AF9 inh -3 and ERAP1 HTS inh -2.
Screening CCOc1ccc(/C=N/Nc2cc(N3CCOCC3)ncn2)c(O)c1 returned S100A4 inh HTS -6, MLL AF4-AF9 inh 32*, miR122 inh 2, ERAP1 HTS inh -5 and AlphaScreen intf 14µM*.
CCCNC(=O)N1CC2(CN(Cc3cccc(OC)c3)C2)c2c(n(C)c3cc(OC)ccc23)[C@H]1CO was read as S100A4 inh HTS 20, MLL AF4-AF9 inh inconclusive and ERAP1 HTS inh -1.
For C[C@@H](NC(=O)[C@@H]1[C@@H](CO)[C@@H]2Cn3c(ccc(-c4cccnc4)c3=O)[C@@H]2N1C)c1ccccc1 the results were S100A4 inh HTS -16, MLL AF4-AF9 inh 1, miR122 inh 1[16.7 µM] and ERAP1 HTS inh 1.
